{"source": "ChEMBL document CHEMBL4177625", "about": "“Ability of higenamine and related compounds to enhance glucose uptake in L6 cells” (Bioorg Med Chem, 2017)", "assay_type_in_all_cases": "functional", "key": {"[1]": {"target": "Beta-2 adrenergic receptor (Rattus norvegicus) (UniProt P10608)", "sequence (P10608 whole entry, looked up)": "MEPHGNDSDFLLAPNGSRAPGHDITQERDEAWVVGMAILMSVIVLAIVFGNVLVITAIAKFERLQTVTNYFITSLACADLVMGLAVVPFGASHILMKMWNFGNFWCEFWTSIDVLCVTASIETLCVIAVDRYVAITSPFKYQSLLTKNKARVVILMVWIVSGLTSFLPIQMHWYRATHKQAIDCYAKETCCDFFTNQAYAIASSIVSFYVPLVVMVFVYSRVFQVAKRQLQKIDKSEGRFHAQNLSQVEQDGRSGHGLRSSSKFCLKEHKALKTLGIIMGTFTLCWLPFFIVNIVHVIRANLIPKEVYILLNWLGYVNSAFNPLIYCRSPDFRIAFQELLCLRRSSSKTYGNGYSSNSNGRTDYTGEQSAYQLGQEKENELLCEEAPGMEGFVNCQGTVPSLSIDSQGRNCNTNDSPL", "test": "Agonist activity at beta2 adrenergic receptor in rat L6 cell lysate assessed as increase in intracellular 2-deoxyglucose uptake at 100 uM preincubated for 4 hrs followed by 2-deoxyglucose measured after 20 mins by fluorescence-based enzymatic assay relative to control", "method_in_brief": "(§1)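 L6 rat myoblasts (JCRB9081) were grown in DMEM with 10% FBS at 37°C under 10% CO2. At confluence they were differentiated in DMEM with 2% horse serum for 6–8 days. Cells were serum-starved, then exposed to sample in serum-free DMEM for 4 h, with 100 nM insulin as the positive control. They were rinsed in KRPH buffer pH 7.4 and given 1 mM 2-deoxyglucose for 20 min. After washing, cells were lysed in 0.05 M NaOH and lysate 2-deoxyglucose was quantified enzymatically by fluorescence.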"}, "[2]": {"target": "Beta-2 adrenergic receptor (Rattus norvegicus) (UniProt P10608)", "test": "Agonist activity at beta2 adrenergic receptor in rat L6 cell lysate assessed as increase in intracellular 2-deoxyglucose uptake at 0.5 to 100 uM preincubated for 4 hrs followed by 2-deoxyglucose measured after 20 mins by fluorescence-based enzymatic assay relative to control", "method_in_brief": "as §1"}, "[3]": {"target": "Beta-2 adrenergic receptor (Rattus norvegicus, UniProt P10608)", "sequence (P10608 whole entry)": "as the sequence (P10608 whole entry, looked up) above", "test": "Agonist activity at beta2 adrenergic receptor in rat L6 cell lysate assessed as increase in intracellular 2-deoxyglucose uptake preincubated for 4 hrs followed by 2-deoxyglucose addition measured after 20 mins by fluorescence-based enzymatic assay relative to control", "method_in_brief": "as §1"}, "[4]": {"target": "Beta-2 adrenergic receptor (Rattus norvegicus) (UniProt P10608)", "test": "Agonist activity at beta2 adrenergic receptor in rat L6 cell lysate assessed as increase in intracellular 2-deoxyglucose uptake at 10 to 100 uM preincubated for 4 hrs followed by 2-deoxyglucose measured after 20 mins by fluorescence-based enzymatic assay relative to control", "method_in_brief": "as §1"}, "[5]": {"target": "Beta-2 adrenergic receptor (Rattus norvegicus) (UniProt P10608)", "test": "Agonist activity at beta2 adrenergic receptor in rat L6 cell lysate assessed as increase in intracellular 2-deoxyglucose uptake at more than 5 uM preincubated for 4 hrs followed by 2-deoxyglucose measured after 20 mins by fluorescence-based enzymatic assay relative to control", "method_in_brief": "as §1"}, "[6]": {"target": "Beta-2 adrenergic receptor (Rattus norvegicus) (UniProt P10608)", "test": "Agonist activity at beta2 adrenergic receptor in rat L6 cell lysate assessed as increase in intracellular 2-deoxyglucose uptake at 0.1 to 100 uM preincubated for 4 hrs followed by 2-deoxyglucose measured after 20 mins by fluorescence-based enzymatic assay relative to control", "method_in_brief": "as §1"}, "[7]": {"target": "Beta-2 adrenergic receptor (Rattus norvegicus) (UniProt P10608)", "test": "Agonist activity at beta2 adrenergic receptor in rat L6 cell lysate assessed as increase in intracellular 2-deoxyglucose uptake at 0.1 to 100 uM preincubated for 4 hrs followed by 2-deoxyglucose measured after 20 mins by fluorescence-based enzymatic assay relative to higenamine", "method_in_brief": "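Differentiated L6 rat myotubes (2% horse serum, 6–8 days post-confluence) serum-starved, then exposed to sample in serum-free DMEM for 4 h; insulin 100 nM as positive control. Rinsed with KRPH buffer (pH 7.4), given 1 mM 2-deoxyglucose for 20 min, washed thrice, lysed in 0.05 M NaOH; lysate 2-deoxyglucose measured enzymatically by fluorescence.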"}}, "note": "Activity calls are given as the source filed them. The calls are words filed in the database; no cut-off is given here."}
{"smiles": "COc1cc2c(cc1O)CCNC2Cc1ccc(O)cc1", "note": "(stereo unspecified)", "values": [{"measurement": "fold change (FC)", "setting": "[1]", "value": 1.2}, {"measurement": "Activity", "setting": "[2]", "value": "Active"}]}
{"smiles": "Oc1ccc(C[C@H]2NCCc3cc(O)c(O)cc32)cc1", "note": "[(+)-HIGENAMINE]", "values": [{"measurement": "EC50", "setting": "[3]", "value": 4500, "unit": "nM"}]}
{"smiles": "Oc1ccc(CC2NCCc3cc(O)c(O)cc32)cc1", "note": "(stereo unspecified)", "values": [{"measurement": "Activity", "setting": "[4]", "value": "Active"}, {"measurement": "fold change (FC)", "setting": "[5]", "value": "> 2"}]}
{"smiles": "OC[C@H]1O[C@@H](Oc2ccc(C[C@@H]3NCCc4cc(O)c(O)cc43)cc2)[C@H](O)[C@@H](O)[C@@H]1O", "values": [{"measurement": "EC50", "setting": "[3]", "value": 1300, "unit": "nM"}]}
{"smiles": "NC[C@H](O)c1ccc(O)c(O)c1", "values": [{"measurement": "Activity", "setting": "[4]", "value": "Active"}]}
{"smiles": "CN1CCc2cc(O)c(O)cc2C1Cc1ccc(O)cc1", "note": "(stereo unspecified)", "values": [{"measurement": "fold change (FC)", "setting": "[1]", "value": 1.2}, {"measurement": "Activity", "setting": "[2]", "value": "Active"}]}
{"smiles": "COc1ccc(CC2NCCc3cc(O)c(O)cc32)cc1", "note": "(stereo unspecified)", "values": [{"measurement": "Activity", "setting": "[6]", "value": "Active"}]}
{"smiles": "OC[C@H]1O[C@@H](Oc2ccc(C[C@H]3NCCc4cc(O)c(O)cc43)cc2)[C@H](O)[C@@H](O)[C@@H]1O", "values": [{"measurement": "EC50", "setting": "[3]", "value": 9000, "unit": "nM"}]}
{"smiles": "COc1cc2c(cc1OC)C(Cc1ccc(O)cc1)NCC2", "note": "(stereo unspecified)", "values": [{"measurement": "Activity", "setting": "[6]", "value": "Active"}]}
{"smiles": "COc1cc2c(cc1O)C(Cc1ccc(O)cc1)NCC2", "note": "(stereo unspecified)", "values": [{"measurement": "Activity", "setting": "[7]", "value": 40, "unit": "%"}, {"measurement": "fold change (FC)", "setting": "[2]", "value": 1.6}]}
{"smiles": "Oc1ccc(C[C@@H]2NCCc3cc(O)c(O)cc32)cc1", "note": "[(-)-HIGENAMINE]", "values": [{"measurement": "EC50", "setting": "[3]", "value": 600, "unit": "nM"}]}
{"smiles": "CNC[C@H](O)c1ccc(O)c(O)c1", "values": [{"measurement": "Activity", "setting": "[4]", "value": "Active"}]}
